Experimental data as given in ChEMBL document CHEMBL1138753, “Synthesis and biological activity of analogues of the antimicrotubule agent N,beta,beta-trimethyl-L-phenylalanyl-N(1)-[(1S,2E)-3-carboxy-1-isopropylbut-2-enyl]- N(1),3-dimethyl-L-valinamide (HTI-286)” (J Med Chem, 2004).

Key:
[1] = Inhibitory concentration against S1 cells was evaluated; assay type: functional, cell-based
Method in brief: (§1)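 Cytotoxicity panel covered tumor lines differing in P-glycoprotein expression. Lox melanoma and KM20 have none; NCI-H1299, HCT-15 and S1 express it. Result is the average IC50 (nM) ± SEM.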

LOX IMVI = assay: Inhibitory concentration against Lox melanoma cells; assay type: functional, cell-based; details: Homo sapiens; method in brief: as §1
NCI-H1299 = assay: Inhibitory concentration against NCI-H1299 cells was evaluated; assay type: functional, cell-based; details: Homo sapiens; method in brief: as §1
[2] = Inhibitory concentration against KM20 cells was evaluated; assay type: functional, cell-based, Homo sapiens; method in brief: as §1
HCT-15 = assay: Inhibitory concentration against HCT-15 cells was evaluated; assay type: functional, cell-based; details: Homo sapiens; method in brief: as §1
KB 3-1 = assay: Inhibitory concentration against KB-3-1 cells was evaluated; assay type: functional, cell-based; details: Homo sapiens
Method in brief: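 Cytotoxicity was measured in paclitaxel-sensitive KB-3-1 human carcinoma cells. The value is the average IC50 in nM ± SEM; where no SEM is given, it is under 10% of the average.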

Tubulin beta-1 chain [3] = target: T1, Tubulin beta-1 chain (Homo sapiens, UniProt Q9H4B7); assay: Percent inhibition of tubulin polymerization at 0.3 uM concentration; assay type: functional
T1 sequence (Q9H4B7 whole entry): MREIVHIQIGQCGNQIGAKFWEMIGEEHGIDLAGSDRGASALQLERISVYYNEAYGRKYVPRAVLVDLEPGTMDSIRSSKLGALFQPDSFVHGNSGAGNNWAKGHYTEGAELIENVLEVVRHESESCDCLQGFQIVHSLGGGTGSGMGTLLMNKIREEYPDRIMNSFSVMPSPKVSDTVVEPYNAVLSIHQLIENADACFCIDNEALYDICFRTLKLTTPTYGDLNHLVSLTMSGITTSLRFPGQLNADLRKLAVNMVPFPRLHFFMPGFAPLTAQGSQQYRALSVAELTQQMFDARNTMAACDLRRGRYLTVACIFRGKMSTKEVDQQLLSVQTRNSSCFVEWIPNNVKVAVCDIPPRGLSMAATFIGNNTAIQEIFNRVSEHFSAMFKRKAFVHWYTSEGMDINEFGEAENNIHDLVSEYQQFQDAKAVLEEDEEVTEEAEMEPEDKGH

[4] = Concentration required to inhibit tumor cell growth in KB-3-1 cells; assay type: functional, cell-based, Homo sapiens; details: Homo sapiens, KB 3-1
Method in brief: (§2)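 Cytotoxicity was measured in paclitaxel-sensitive KB-3-1 cells and in KB-8-5 and KB-V1 cells, which express moderate and high P-glycoprotein respectively. Result is the average IC50 (nM) ± SEM; SEM is omitted where it is below 10% of the average.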

KB [5] = assay: Concentration required to inhibit tumor cell growth in KB-8-5 cells; assay type: functional, cell-based, Homo sapiens; details: Homo sapiens, KB; method in brief: as §2
KB [6] = assay: Concentration required to inhibit tumor cell growth in KB-V1 cells; assay type: functional, cell-based; details: Homo sapiens; method in brief: as §2
Tubulin beta-1 chain [7] = target: T1, Tubulin beta-1 chain; assay: Binding affinity towards tubulin; e = no evidence for binding

SMILES	IC50 [1] [nM]	IC50 (LOX IMVI) [nM]	IC50 (NCI-H1299) [nM]	IC50 [2] [nM]	IC50 (HCT-15) [nM]	IC50 (KB 3-1) [nM]	inhibition (Tubulin beta-1 chain [3]) [%]	IC50 [4] [nM]	IC50 (KB [5]) [nM]	IC50 (KB [6]) [nM]	Kd (Tubulin beta-1 chain [7])
CC(=O)O[C@H]1C(=O)[C@@]2(C)[C@H]([C@H](OC(=O)c3ccccc3)[C@]3(O)C[C@H](OC(=O)[C@H](O)[C@@H](NC(=O)c4ccccc4)c4ccccc4)C(C)=C1C3(C)C)[C@]1(OC(C)=O)CO[C@@H]1C[C@@H]2O [PACLITAXEL]	92	17.3	37.7	8.9	438	3.9	–	–	–	–	–
C/C(=C\[C@H](C(C)C)N(C)C(=O)[C@@H](NC(=O)[C@@H](C)C(C)(C)c1ccccc1)C(C)(C)C)C(=O)O	–	1380	1070	–	1200	–	94	561	639	> 3000	No evidence for binding
